Screens (PubChem BioAssay)
XiGFP reactiv: activators of inactive X chromosome reactivation, primary screen, imaging, XiGFP fibroblasts, GFP high-content imaging, set 2; hit rate 0.055% among 360,000; XiGFP mouse fibroblasts, % GFP-positive cells imaging, 3 d; cells co-treated with 5-aza-dC sensitizer; scaled so ellipticine positive control = 100%; activation, % at 7.58 µM;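 active means mean normalized replicate activation at least 10% and every replicate at or above 10%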;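 further: 0% = median of on-plate neutral control wells and 100% = ellipticine 6 µM median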
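Schedule: 3 d treatment, 15 min room-temperature fixation; system: 68-5-11 XiGFP fibroblast line; buffer or medium: DMEM plus 5-aza-dC sensitizer; control set: ellipticine 6 µM positive control; compound: one concentration, pinned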
ABCB6 inh 2: ABCB6 transporter inhibitors, primary screen, K562-ABCB6 cells, flow cytometry, MLPCN library; ATP-binding cassette sub-family B member 6 (Homo sapiens), Q9NP58; K562-ABCB6 porphyrin accumulation, 1 h; stronger effect = lower value; fluorescence ratio to DMSO, % at 10 µM; hit rate 0.19% among 360,000; AID 602162, 2011;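 active means fluorescence ratio to DMSO below 75%, the collection mean minus 3 SD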;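 further: signal is porphyrin accumulated inside mitochondria; 100% equals median channel fluorescence of DMSO control wells; lower ratio means ABCB6 inhibition with less porphyrin fluorescence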
Target sequence (Q9NP58 whole entry, looked up): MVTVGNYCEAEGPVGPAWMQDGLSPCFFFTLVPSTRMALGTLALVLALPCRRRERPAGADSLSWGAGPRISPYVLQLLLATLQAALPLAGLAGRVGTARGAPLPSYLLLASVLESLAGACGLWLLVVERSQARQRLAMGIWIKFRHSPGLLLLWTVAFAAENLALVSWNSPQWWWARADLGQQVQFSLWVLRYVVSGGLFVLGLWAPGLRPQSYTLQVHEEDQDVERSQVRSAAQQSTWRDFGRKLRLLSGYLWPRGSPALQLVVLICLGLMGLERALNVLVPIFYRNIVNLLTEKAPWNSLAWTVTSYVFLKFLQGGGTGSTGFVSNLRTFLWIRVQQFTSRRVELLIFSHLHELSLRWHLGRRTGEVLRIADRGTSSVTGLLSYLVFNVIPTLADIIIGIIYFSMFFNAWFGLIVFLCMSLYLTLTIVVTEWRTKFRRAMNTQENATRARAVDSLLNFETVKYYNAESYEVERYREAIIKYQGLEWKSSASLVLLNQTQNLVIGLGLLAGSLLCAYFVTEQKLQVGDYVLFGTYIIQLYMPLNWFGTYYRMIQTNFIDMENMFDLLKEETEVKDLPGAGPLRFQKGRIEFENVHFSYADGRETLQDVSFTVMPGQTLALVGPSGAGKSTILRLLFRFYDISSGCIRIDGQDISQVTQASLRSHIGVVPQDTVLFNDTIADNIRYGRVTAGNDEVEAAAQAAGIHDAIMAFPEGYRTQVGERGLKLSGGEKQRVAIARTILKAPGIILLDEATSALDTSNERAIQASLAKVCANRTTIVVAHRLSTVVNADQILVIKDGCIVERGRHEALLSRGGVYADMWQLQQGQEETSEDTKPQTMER
Myeloid diff 2: induction of myeloid progenitor differentiation, primary screen, cell-based, flow cytometry, MLPCN library; calls only at 10 µM; ER-HoxA9 myeloid progenitors, lysozyme-GFP differentiation; hit rate 1% among 360,000;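 active means normalized GFP-positive differentiation at or above the plate's own cutoff, the solvent-only control mean plus 3 SD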;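 further: cells exposed to compound for four days before flow analysis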
Myeloid diff: inducers of myeloid progenitor differentiation, confirmation, cell-based, GFP/Mac1 flow cytometry, cherry pick 01 | hit rate 2% among 2,300 | shares compounds with Myeloid diff 2 | calls only | ER-HoxA9 myeloid progenitors, GFP/Mac1 double-positive flow;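 active means share of green or green-and-red cells above 9 and 9% in run 1 or 4 and 3% in run 2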
GFP autofluor: compound fluorescence in myeloid differentiation counter-screen. fluorescence response, % (no concentration beside the values). AID 651707. ER-HoxA9 myeloid progenitors, no estrogen, GFP autofluorescence flow cytometry; vehicle wells 0%, positive control 100%. hit rate 7.4% among 2,300. shares compounds with Myeloid diff 2;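 active means over 5% cells positive for green fluorescent reporter, or over 2% positive for both it and APC stain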;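 further: range taken on the double positive population between DMSO and positive control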
The depositor's hits bear a star; ! = not confirmed by another sample. Shown is part of a subset that was picked to be rich in hits.

For COC(=O)c1cn(NC(=O)c2cc(OC)cc(OC)c2)c(=O)c2ccccc12 the results were ABCB6 inh 2 103 and Myeloid diff 2 inactive.
Screening Cc1ccc(NC(=O)CSc2ncnc3ccccc23)cc1S(=O)(=O)N1CCCCCC1 returned XiGFP reactiv 0, ABCB6 inh 2 89, Myeloid diff 2 active, Myeloid diff inactive and GFP autofluor 0.
For Cc1ccc(C)c(N2CCN(CCCNC(=O)CCC(=O)N3CCOc4ccc(Cl)cc43)CC2)c1 the results were XiGFP reactiv 0.
Screening COc1ccccc1Cc1c(-c2ccccc2)nc2c3ccccc3ccn12 returned XiGFP reactiv 0.
Screening CC(=O)C1=C(O)C=C(c2ccco2)CC1c1ccco1 (stereo not given) returned ABCB6 inh 2 113, Myeloid diff 2 inactive, Myeloid diff inactive and GFP autofluor 0.
For O=C(NC(=S)Nc1ccc(N2CCOCC2)c(Cl)c1)C(c1ccccc1)c1ccccc1 the results were ABCB6 inh 2 101 and Myeloid diff 2 inactive.
Cc1cc(C)n2nc3nc4c(cc3c2n1)CCCC4 was read as ABCB6 inh 2 126, Myeloid diff 2 inactive, Myeloid diff inactive and GFP autofluor 0.
O=C(O)C1CCCC2CN3CCc4c([nH]c5ccccc45)C3C(O)C21 (stereo not given) was read as XiGFP reactiv 0, ABCB6 inh 2 99, Myeloid diff 2 inactive, Myeloid diff inactive and GFP autofluor 1.
For O=S(=O)(N[C@H]1CC[C@@H](CCn2cc(C3CC3)nn2)O[C@@H]1CO)c1ccc(F)cc1 the results were XiGFP reactiv 0.
For CN(C)Cc1cn(CC[C@@H]2CC[C@H](NC(=O)Nc3ccccc3F)[C@H](CO)O2)nn1 the results were XiGFP reactiv 0.
Screening COc1ccc2c3c(n(C)c2c1)[C@@H](CO)N(C(=O)c1cnccn1)CC31CN(C)C1 returned XiGFP reactiv 0.
COc1ccccc1NS(=O)(=O)c1ccc(Cl)c(NC(=O)c2sc3cc(Cl)ccc3c2Cl)c1 was read as XiGFP reactiv 0 and ABCB6 inh 2 97.
Screening COc1ccccc1CNc1nc(NCc2ccc(C(C)C)cc2)c2sccc2n1 returned XiGFP reactiv 0, ABCB6 inh 2 102, Myeloid diff 2 inactive, Myeloid diff inactive and GFP autofluor 0.
Cc1c(C(=O)O)sc2nc3n(c(=O)c12)CCC(C)CC3 (stereo not given) was read as ABCB6 inh 2 105, Myeloid diff 2 active, Myeloid diff inactive and GFP autofluor 0.
O=C(O)c1cc2c([nH]c1=O)CCCC2 was read as ABCB6 inh 2 103 and Myeloid diff 2 inactive.
Screening CSc1nc(N)nc(SCC(=O)Nc2ccc(Cl)cc2)c1C#N returned ABCB6 inh 2 99, Myeloid diff 2 inactive, Myeloid diff inactive and GFP autofluor 0.
CN1C2CCC1/C(=C\c1ccccc1F)C(=O)/C2=C/c1ccccc1F was read as XiGFP reactiv 1, ABCB6 inh 2 101, Myeloid diff 2 inactive, Myeloid diff inactive and GFP autofluor 0.
Screening COC(=O)c1ccc(CSc2ncn[nH]2)o1 returned ABCB6 inh 2 105 and Myeloid diff 2 inactive.
`COC(=O)c1ccc2c(c1)C(=O)/C(=C/c1ccc(C)cc1)O2` gave XiGFP reactiv 0, ABCB6 inh 2 95 and Myeloid diff 2 inactive.
For C[n+]1ccc(/C=C/c2c[nH]c3ccc(F)cc23)cc1 the results were XiGFP reactiv 0, ABCB6 inh 2 272 and Myeloid diff 2 inconclusive.
N#C[C@H]1[C@@H](c2ccccc2-c2ccccc2)[C@H](CO)N1C(=O)Cc1ccccc1 was read as XiGFP reactiv 0.
`C[C@@H]1CN([C@H](C)CO)C(=O)c2cc(N(C)C)ccc2O[C@@H]1CN(C)C(=O)Nc1ccc(C(F)(F)F)cc1` gave XiGFP reactiv 0.
COc1cccc(C=C2Cc3ccccc3C2=O)c1 was read as XiGFP reactiv 0, ABCB6 inh 2 93 and Myeloid diff 2 inactive.
`COc1ccc(-n2c(SCC(=O)Nc3ccccc3)nnc2-c2ccc(NS(=O)(=O)c3ccc(C)cc3)cc2)cc1` gave ABCB6 inh 2 98 and Myeloid diff 2 inactive.
For CCNC(=O)Nc1ccc2c(c1)C(=O)N(C)[C@H]1CC[C@@H](CC(=O)NCC3CCCCC3)O[C@@H]1CO2 the results were XiGFP reactiv 0.
Screening COC(=O)COc1cccc(NC(=O)c2cccc(C)c2)c1 returned XiGFP reactiv 0, ABCB6 inh 2 97 and Myeloid diff 2 inactive.
Screening O=C(NCc1ccncc1)C1Cc2c(-c3ccc(Cl)cc3)ccnc2O1 (stereo not given) returned XiGFP reactiv 0, ABCB6 inh 2 101 and Myeloid diff 2 inactive.
O=C(Nc1ccccc1Cl)Nc1ccccc1Cl was read as XiGFP reactiv 0, ABCB6 inh 2 96 and Myeloid diff 2 inactive.
For Cc1ccc(O)c(NC(=O)CSc2ccc(Cl)cc2)c1 the results were XiGFP reactiv 0, ABCB6 inh 2 95, Myeloid diff 2 inactive, Myeloid diff inactive and GFP autofluor 0.
COc1ccc(NS(=O)(=O)c2ccc3oc(SC4CCOC4=O)nc3c2)cc1 (stereo not given) was read as ABCB6 inh 2 94, Myeloid diff 2 inactive, Myeloid diff inactive and GFP autofluor 0.
Screening CS(=O)(=O)Nc1ccc2c(c1)[C@H]1C[C@@H](CC(=O)NCc3ccccn3)O[C@@H](CO)[C@H]1O2 returned XiGFP reactiv 0.
`C#CC[N+]1(CC#Cc2ccccc2)CCCC1` gave ABCB6 inh 2 101, Myeloid diff 2 active, Myeloid diff inactive and GFP autofluor 0.
For C[C@@H]1CN([C@H](C)CO)C(=O)c2cc(NS(C)(=O)=O)ccc2O[C@H]1CN(C)S(=O)(=O)c1ccccc1 the results were XiGFP reactiv 0.
